We go through 27 variants from the RNAGym collection of RNA variant scans (doi:10.1101/gad.245936.114).

The chains are these.
B1: tRNA (parent)
chain: CUCUCGGUAGCCAAGUUGGUUUAAGGCGCAAGACUUUAAUUUAUCACUACGAAAUCUUGAGAUCGGGCGUUCGACUCGCCCCCGGGAGAUUUUUUCCUCGAGCAA

Variants at the floor of the assay were thinned out. Some results are limits rather than exact numbers.

Variants of B1 are the subject of this data set. The experiment in a line: nonsense suppression (GFP-seq) (ratio to wild type); higher = more function; SUP4oc tRNA, yeast GFP reporter sort-seq. In outline: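 Yeast were grown in raffinose/galactose medium with 80 mg/L adenine, each strain bearing a genome-integrated ochre-suppressor tRNA variant from a ~3% random-mutation library, a galactose-driven GFP ochre reporter, and RFP. After sorting into GFP/RFP bins, every bin was sequenced on an Illumina platform at phred ≥30. The GFPSEQ value, a measure of nonsense suppression, is the weighted bin median GFP/RFP relative to the unmutated parent tRNA, using each variant's estimated cell share per bin as the weight. Only variants with ≥100 reads and ≥30 cells were included.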
In the case of AUCUCGGUAGCCAAGUUGGUUUAAGGCGCAAGACUUUAAUUUAUCACUACGAAAUCUUGAGAUCGGGCGUUCGACUCGCCUCCGGGAGAUUUUUUCCUCGAGCAA [C1A C81U], the nonsense suppression was 0.045. Next, AUCUCGGUAGCCAAGUUGGUUUAAGGCGCAAGACUUUAAUUUAUCACUACGAAAUCUUGAGAUCGGGCGUUCGACUCGCCGCCGGGAGAUUUUUUCCUCGAGCAA [C1A C81G]: at most 0.026; AUCUCGGUAGCCAAGUUGGUUUAAGGCGCAAGACUUUAAUUUAUCACUACGAAAUCUUGAGAUCGGCCGUUAGACUCGCCCCCGGGAGAUUUUUUCCUCGAGCAA [C1A G67C C72A]: at most 0.026. AUCUUGGUAGCCAAGUAGGUUUAAGGCGCAAGACUUUAAUUUAUCACUACGAAAACUUGAGAUCGGGCGUUCGACUCGCCCCCGGGAGAUUUUUUCCUCGAGCAA [C1A C5U U17A U55A]: the nonsense suppression is at most 0.026. Under AUCUCGGUAGCCAAGUUGGUCUAAGGCGCAAGACUUUAAUUUAUCACUACGAAAUCUUGAGAUCGGGCGUUCAACUCGCCCCCGGGAGAUUUUUUCCUCGAGCAA [C1A U21C G73A] stands at most 0.026. Next, AUCUCGGUAGUUAUGUUGGUUUAAGGCGCAAGACUUUAAUUUAUCACUACGAAAUCUUGAGUUCGGGCGUUCGACUCGCCCCCGGGAGAUUUUUUCCUCGAGCAA [C1A C11U C12U A14U A62U]: at most 0.026. Under AUCUCGGUAGCCAAGUUGGUUUAAGGCGCGAGACUUUAAUUUAUCACUACGAAAUCUUGAGAUCGGGCGUUCGACUCGCCCCCGAGAGAUUUUUUCCUCGAGCAA [C1A A30G G85A] stands 0.0742. Regarding AUCUCGGUAGCCAAGUUGGUUUAAGGCGCCAGACUUUAAUUUAUCACUACGAAAUCUUGAGAUCGGGCGUUCGACUCGCCCCCGGGAGAUUUUUUCCUCGAGCAA [C1A A30C], the nonsense suppression is at most 0.026. Take AUCUCGGUAUCCAAGUUGGUUUAAGGCGCAAGACUUUAAUUUAUCACUACGAAAUCUUGAACUCGGGCGUUCCACUCGCCCCCGGGAGAUUUUUUCCUCGAGCAA [C1A G10U G61A A62C G73C]: the nonsense suppression was at most 0.026.

With GUCUCGGUAGCCAAGUUGGUUUAAGGCGCAUGACUUUAAUUUAUCACUACGAAAUCUUGAGAUCGGGCGUUCGACUCGCCCCCGGGAAAUUUUUUCCUCGAGCAA [C1G A31U G88A], the nonsense suppression is at most 0.026. Next, AUCUCGGUAGCCAAGUUGGUUUACGGCGCAAGACUUUAAUUUAUCACUACGAAAUCUUGCGAGCGGGCGUUGGACUGGCCCCCGGGAGAUUUUUUCCUCGAGCAA [C1A A24C A60C U63G C72G C77G]: at most 0.026; GUCUCGGUAGCCAUGUUGGUUUAAGGCGCAAGACUUUAAUUUAUCACUACGAAAUCUUGAGAUCGGGCGUUCGACUUGCCCCCGGGAGAUUUUUUCCUCGAGCAA [C1G A14U C77U]: at most 0.026. Consider AUCUCGGUAGCCAAGUUGGUUUAAGGCGCAAGACGUUAAUUUAUCACUACGAAAUCUUGAGAUCGGGCGUUCGACUCGCCCCCGGGAGAUUUUUUCCUCGAGCAA [C1A U35G], for which the nonsense suppression is at most 0.026. Next, AUCUCGGUAGCCAAGUUGGUUUAAGGCGCAAGACUUUAAUUUAUCACUACGAAGUCUUGAGUUCGGGCGUUCGACUCGCCCCCGGGAGAUUUUUUCCUCGAGCAA [C1A A54G A62U]: at most 0.026.

With AUCUCGGUAGCCAAGUUGUUUUAAGGCGCAAGACUUUAAUUUAUCACUACGAAAACUUGAGAUCGGGCGUUCGACUCGCCCCCGGGAGAUUUUUUCCUCGAGCAA [C1A G19U U55A], the nonsense suppression was at most 0.026. Under GUCUCGGUAGCCAAGUUGGUUUAAGGAGCAAGACUUUAAUUUAUCACUACGAAAGCUUGAGAUCGGGCGUUCGACUCGCCCCCGGGAGAUUUUUUCCUCGAGCAA [C1G C27A U55G] stands at most 0.026. Under AUCGCGGUAGCCAAGUUGGUUUAAGGUGCAAGACUUUAAUUUAUCACUACGAAAUCUUGAGAUCGGGCGUUCGACUCGCCCCCGGGAGAUUUUUUCCUCGAGCAA [C1A U4G C27U] stands at most 0.026; under GUCUCGGUCGCCAAGUUUGUUUAAGGCGCAAGACUUUAAUUUAUCACUACGAAAUCUUGAGAUCGGGCGUGCGACUCGCCCCCGGGAGAUUUUUUCCUCGAGCAA [C1G A9C G18U U71G], at most 0.026. Next, AUCUCGGUAGCCAAGUUGGUUUAAGGCGCAAGACUUUAAUUUAUCACUACGAAAUCUUGAGAUCGGGCGUCCGACUGGCCCCCGGGAGAUUUUUUCCUCGAGCAA [C1A U71C C77G]: at most 0.026. Turning to GUCUCGGUAGCCAAGUUGGUUUAAGGCGCAAGACUUUAAUUUAUCACUACGAACUCUUGAGAUCGGGCGUUCGACUCGCCCCCGGGAGAUUUUUUCCUCGAGCAA [C1G A54C], the nonsense suppression was 0.0309. Under AUCGCGGUAGUCAAGUUGGUUUAAGGCGCAAGACUUUAAUUUAUCACUACGAAAUCUUGAGAUCGGGCGUUCGACUCGCCCCCGGGAGAUUUUUUCCUCGAGCAA [C1A U4G C11U] stands at most 0.026; under AUCUCGGUAGCCAAGUUGGUUUAAGGCGCAAGACUUUAAUUUAUCACUACGAAAUCUUGAGGUCGGGCGUUCGCCUCGCCCCCAGGAGAUUUUUUCCUCGAGCAA [C1A A62G A74C G84A], at most 0.026. Under AUCUCGGUAGCCAAGUUGCUUUAAGGCGCAGGACUUUAAUUUAUCACUACGAAAUCUUGUGAUCGGGCGUAGGACUCGCCCCCUGGAGAUUUUUUCCUCGAGCAA [C1A G19C A31G A60U U71A C72G G84U] stands at most 0.026; under AUCUCGGUAGCCAAGUUGGUUUCAGGCGCAAGACUUUAAUUUAUCACUACGAAAUCUUGAGAUCGGGCGUUCGACUAGCCCCCGGGAGAUUUUUUCCUCGAGCAA [C1A A23C C77A], at most 0.026. Under AUCUCGGUAGCCAAGUUGGUUUAAGGCGCAAGACUUUAAUUUAUCACUACGAAAUCUUGAGAUCGGGCGUUCAACUCGCCCCCGGGAGAUUUUUUCCUCGAGCAA [C1A G73A] stands 0.112; under AUCUGGGUAGCCGAGUUCGUUUAAGGCGCAAGACUUUAAUUUAUCACUACGAAUUCUUGAGAUCCGGCGUUCGACUCGCCCCCGGGAGAUUUUUUCCUCGAGCAA [C1A C5G A13G G18C A54U G65C], at most 0.026; under AUAUCGGAAGCCAAGUUGGUUUAAGGCGCAAGACUUUAAUUUAUCACUACGAAAUCUUGAGAUCGGGCGUUCGACUCGCCCCCGGGAAAUUUUUUCCUCGAGCAA [C1A C3A U8A G88A], at most 0.026.
